# Reference: ChEMBL document CHEMBL1133743, “CCK peptides with combined features of hexa- and tetrapeptide CCK-A agonists” (J Med Chem, 2000)
# pKi: −log10 of the molar value. *1 amine or outer side, *2 acyl side, *3 side chain or, on linkers, in order; H or OH if unused. Where a SMILES comes first, the peptide text is derived from it. Side-chain parts run from the residue outwards. [ ]: non-standard residue; d: D form. The star is where a group is joined. NMeF = CN[C@@H](Cc1ccccc1)C(=O)O; NMeD = CN[C@@H](CC(=O)O)C(=O)O; NH(2-Me-phenyl) = Cc1ccccc1N*; X3 = O=C(/C=C/c1ccc(O)cc1)*; Nle = CCCC[C@H](N)C(=O)O; X1 = O=C(Cc1ccc(O)cc1)*; Boc = CC(C)(C)OC(=O)*; CO = O=C([*:1])[*:2]
# Experiments:
# [1] = biological target: T1, Cholecystokinin receptor type A (Rattus norvegicus, UniProt P30551); assay: Inhibition of [125I]BH-CCK-8 binding to Cholecystokinin type A receptor of rat pancreatic tissue
# T1 sequence (P30551 whole entry): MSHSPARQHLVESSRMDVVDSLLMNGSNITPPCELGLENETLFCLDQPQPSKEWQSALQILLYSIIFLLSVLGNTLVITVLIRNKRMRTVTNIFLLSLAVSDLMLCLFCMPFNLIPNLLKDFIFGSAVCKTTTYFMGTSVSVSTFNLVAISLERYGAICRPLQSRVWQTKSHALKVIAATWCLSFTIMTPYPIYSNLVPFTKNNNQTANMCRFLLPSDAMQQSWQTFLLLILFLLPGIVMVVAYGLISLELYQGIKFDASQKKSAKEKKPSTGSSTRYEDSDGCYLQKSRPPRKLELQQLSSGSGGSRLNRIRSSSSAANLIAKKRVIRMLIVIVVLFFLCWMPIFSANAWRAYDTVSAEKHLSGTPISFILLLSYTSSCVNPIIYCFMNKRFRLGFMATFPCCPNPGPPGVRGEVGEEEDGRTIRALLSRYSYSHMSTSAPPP
# Method in brief: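 Sprague–Dawley rat pancreas homogenized in 50 mM Tris pH 8.0 at 4 °C; washed membranes in 5 mM Tris (pH 7.4) with 5 mM MgCl2, 5 mM DTT, 2 mg/mL BSA, 0.14 mg/mL bacitracin.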
# [2] = biological target: T2, Gastrin/cholecystokinin type B receptor (Rattus norvegicus, UniProt P30553); assay: Binding affinity towards Cholecystokinin type B receptor in rat cortex synaptosomes using [125I]BH-CCK-8 as radioligand; type: subcellular, Brain
# T2 sequence (P30553 whole entry): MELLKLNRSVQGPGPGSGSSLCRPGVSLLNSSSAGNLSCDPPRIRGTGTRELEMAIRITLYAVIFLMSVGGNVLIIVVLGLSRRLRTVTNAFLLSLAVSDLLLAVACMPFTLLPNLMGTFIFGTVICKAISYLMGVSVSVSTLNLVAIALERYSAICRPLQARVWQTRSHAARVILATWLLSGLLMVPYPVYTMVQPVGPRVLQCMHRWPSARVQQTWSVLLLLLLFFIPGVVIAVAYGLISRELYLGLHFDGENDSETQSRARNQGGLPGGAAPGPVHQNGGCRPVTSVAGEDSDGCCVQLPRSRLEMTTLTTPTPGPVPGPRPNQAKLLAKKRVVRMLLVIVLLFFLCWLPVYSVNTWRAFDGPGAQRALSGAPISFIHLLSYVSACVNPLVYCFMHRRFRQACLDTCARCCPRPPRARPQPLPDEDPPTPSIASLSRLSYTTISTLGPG
# [3] = test system: Rattus norvegicus; assay: Ability of intraperitoneally administered compound, to inhibit food intake was measured 0.5 hr after feeding the rats.; type: functional; conditions: ip
# Method in brief: (§1)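 Male Sprague–Dawley rats (300–400 g), individually caged, 12 h light/dark cycle, trained ≥14 days to eat powdered chow during first 3 h of dark. Peptide or saline given ip in 0.5 mL 0.9% saline (pH 7.0–8.0) 10 min before food; cumulative intake read at 0.5 and 3 h in same experiment. Five doses, 10 rats/dose; ED50 by logistic fit.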
# [4] = test system: Rattus norvegicus; assay: Ability of intraperitoneally administered compound, to inhibit food intake was measured 3 hr after feeding the rats.; type: functional; conditions: ip; method in brief: as §1
Compound,pKi [1],pKi [2],ED50 [3] [µg/kg],ED50 [4] [µg/kg]
Cc1ccccc1NC(=O)NCCCC[C@H](NC(=O)[C@H](Cc1c[nH]c2ccccc12)NC(=O)OC(C)(C)C)C(=O)N[C@H](CC(=O)O)C(=O)N(C)[C@@H](Cc1ccccc1)C(N)=O,9.28,–,–,–
Cc1ccccc1NC(=O)NCCCC[C@H](NC(=O)[C@H](Cc1c[nH]c2ccccc12)NC(=O)OC(C)(C)C)C(=O)N[C@@H](CC(=O)O)C(=O)N[C@@H](Cc1ccccc1)C(N)=O (Boc-WK([CO-NH(2-Me-phenyl)])DF-NH2),8.09,–,–,–
CCCC[C@H](NC(=O)Cc1ccc(O)cc1)C(=O)NCC(=O)N[C@@H](Cc1c[nH]c2ccccc12)C(=O)N[C@@H](CCCCNC(=O)/C=C/c1ccc(O)cc1)C(=O)N[C@@H](CC(=O)O)C(=O)N(C)[C@@H](Cc1ccccc1)C(N)=O (X1-[Nle]GWK(X3)D[NMeF]-NH2),8.47,7.44,–,–
CCCC[C@H](NC(=O)Cc1ccc(O)cc1)C(=O)NCC(=O)N[C@@H](Cc1c[nH]c2ccccc12)C(=O)N[C@@H](CCCC)C(=O)N(C)[C@@H](CC(=O)O)C(=O)N[C@@H](Cc1ccccc1)C(N)=O (X1-[Nle]GW[Nle][NMeD]F-NH2),8.38,6.02,3.8,13

# More lines, in order of rising pKi [1], values ahead:
pKi [1],pKi [2],Compound,ED50 [3] [µg/kg],ED50 [4] [µg/kg]
7.29,–,CCCC[C@H](NC(=O)Cc1ccc(O)cc1)C(=O)NCC(=O)N[C@@H](Cc1c[nH]c2ccccc12)C(=O)N[C@@H](CCCC)C(=O)N[C@@H](CC(=O)O)C(=O)N(C)[C@@H](Cc1ccccc1)C(N)=O (X1-[Nle]GW[Nle]D[NMeF]-NH2),–,–
9.01,7.08,CSCC[C@H](NC(=O)Cc1ccc(OS(=O)(=O)O)cc1)C(=O)NCC(=O)N[C@@H](Cc1c[nH]c2ccccc12)C(=O)N[C@@H](CCSC)C(=O)N[C@@H](CC(=O)O)C(=O)N(C)[C@@H](Cc1ccccc1)C(N)=O,–,–
9.52,–,Cc1ccccc1NC(=O)NCCCC[C@H](NC(=O)[C@H](Cc1c[nH]c2ccccc12)NC(=O)OC(C)(C)C)C(=O)N[C@@H](CC(=O)O)C(=O)N(C)[C@@H](Cc1ccccc1)C(N)=O,0.9,3.2
